From ChEMBL document CHEMBL5058577, “EUbOPEN Chemogenomics Library 2 (Multiplex)” (2022)

Tested on: U2OS
Experiment: Multiplex assay against U2OS
Format: toxicity, cell-based
Settings: human
Procedure, shortened: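 Values for tubulin, mitochondrial-mass and membrane-permeability phenotypes are per cents of cells with healthy nuclei. These cells were identified by CellPathfinder machine-learning gating of live cells that had been stained at seeding with Hoechst33342, BioTracker Green Microtubule Cytoskeleton Dye, MitoTracker Red and Annexin V Alexa Fluor 680 and imaged on a CQ1 microscope at 37°C and 5% CO2 after compound addition. The gating first set Hoechst high-intensity objects apart from normal cells, then split normal cells into healthy, pyknosed or fragmented nuclei, and pyknosed cells into mitotic or apoptotic.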

[1] = 12 h, 1 µM, compound concentration 1 uM, replicate 1
[2] = 12 h, 1 µM, compound concentration 1 uM, replicate 2
[3] = 12 h, 10 µM, compound concentration 10 uM, replicate 1
[4] = 12 h, 10 µM, compound concentration 10 uM, replicate 2
[5] = 24 h, 1 µM, compound concentration 1 uM, replicate 1
[6] = 24 h, 1 µM, compound concentration 1 uM, replicate 2
[7] = 24 h, 10 µM, compound concentration 10 uM, replicate 1
[8] = 24 h, 10 µM, compound concentration 10 uM, replicate 2
[9] = 48 h, 1 µM, compound concentration 1 uM, replicate 1
[10] = 48 h, 1 µM, compound concentration 1 uM, replicate 2
[11] = 48 h, 10 µM, compound concentration 10 uM, replicate 1
[12] = 48 h, 10 µM, compound concentration 10 uM, replicate 2

**Q.** Which “Population Apoptotic (%)” value [1] does the source give for `O=C(CCCc1ccccc1)Nc1nc2ccccc2c(=O)s1` here?
**A.** 92%

**Q.** What about the “Population Fragmented Nuclei (%)” value [1] of the same compound?
**A.** 26%

**Q.** What about the “Population Healthy Nuclei (%)” value [1] of the same compound?
**A.** 64%

**Q.** And the “Population Hoechst High Intensity Objects (%)” value [1]?
**A.** 2%

**Q.** And the “Population Membrane Permeable-Phenotype (%)” value [1]?
**A.** 4%

**Q.** What about the “Population Mitochondria Different-Phenotype (%)” value [1] of the same compound?
**A.** 2%

**Q.** What about the “Population Mitotic Cells (%)” value [1] of the same compound?
**A.** 7%

**Q.** What about the “Population Normal (%)” value [1] of the same compound?
**A.** 97%

**Q.** And the “Population Pyknosed Nuclei (%)” value [1]?
**A.** 9%

**Q.** And the “Population Tubulin-Different-Phenotype (%)” value [1]?
**A.** 1%

**Q.** And the “Total Cell Count” value [1]?
**A.** 274

**Q.** What about the “Population Apoptotic (%)” value [2] of the same compound?
**A.** 55%

**Q.** What about the “Population Fragmented Nuclei (%)” value [2] of the same compound?
**A.** 17%

**Q.** And the “Population Healthy Nuclei (%)” value [2]?
**A.** 74%

**Q.** What about the “Population Hoechst High Intensity Objects (%)” value [2] of the same compound?
**A.** 0%

**Q.** And the “Population Membrane Permeable-Phenotype (%)” value [2]?
**A.** 7%

**Q.** And the “Population Mitochondria Different-Phenotype (%)” value [2]?
**A.** 3%

**Q.** And the “Population Mitotic Cells (%)” value [2]?
**A.** 44%

**Q.** And the “Population Normal (%)” value [2]?
**A.** 100%

**Q.** And the “Population Pyknosed Nuclei (%)” value [2]?
**A.** 7%

**Q.** And the “Population Tubulin-Different-Phenotype (%)” value [2]?
**A.** 2%

**Q.** And the “Total Cell Count” value [2]?
**A.** 113

**Q.** And the “Population Apoptotic (%)” value [3]?
**A.** 72%

**Q.** What about the “Population Fragmented Nuclei (%)” value [3] of the same compound?
**A.** 31%

**Q.** What about the “Population Healthy Nuclei (%)” value [3] of the same compound?
**A.** 58%

**Q.** What about the “Population Hoechst High Intensity Objects (%)” value [3] of the same compound?
**A.** 2%

**Q.** And the “Population Membrane Permeable-Phenotype (%)” value [3]?
**A.** 2%

**Q.** And the “Population Mitochondria Different-Phenotype (%)” value [3]?
**A.** 0%

**Q.** What about the “Population Mitotic Cells (%)” value [3] of the same compound?
**A.** 28%

**Q.** What about the “Population Normal (%)” value [3] of the same compound?
**A.** 97%

**Q.** And the “Population Pyknosed Nuclei (%)” value [3]?
**A.** 9%

**Q.** What about the “Population Tubulin-Different-Phenotype (%)” value [3] of the same compound?
**A.** 1%

**Q.** What about the “Total Cell Count” value [3] of the same compound?
**A.** 270

**Q.** And the “Population Apoptotic (%)” value [4]?
**A.** 100%

**Q.** What about the “Population Fragmented Nuclei (%)” value [4] of the same compound?
**A.** 20%

**Q.** And the “Population Healthy Nuclei (%)” value [4]?
**A.** 67%

**Q.** And the “Population Hoechst High Intensity Objects (%)” value [4]?
**A.** 4%

**Q.** What about the “Population Membrane Permeable-Phenotype (%)” value [4] of the same compound?
**A.** 7%

**Q.** What about the “Population Mitochondria Different-Phenotype (%)” value [4] of the same compound?
**A.** 6%

**Q.** And the “Population Mitotic Cells (%)” value [4]?
**A.** 0%

**Q.** What about the “Population Normal (%)” value [4] of the same compound?
**A.** 95%

**Q.** And the “Population Pyknosed Nuclei (%)” value [4]?
**A.** 11%

**Q.** What about the “Population Tubulin-Different-Phenotype (%)” value [4] of the same compound?
**A.** 6%

**Q.** And the “Total Cell Count” value [4]?
**A.** 101

**Q.** And the “Population Apoptotic (%)” value [5]?
**A.** 79%

**Q.** What about the “Population Fragmented Nuclei (%)” value [5] of the same compound?
**A.** 22%

**Q.** And the “Population Healthy Nuclei (%)” value [5]?
**A.** 68%

**Q.** What about the “Population Hoechst High Intensity Objects (%)” value [5] of the same compound?
**A.** 1%

**Q.** What about the “Population Membrane Permeable-Phenotype (%)” value [5] of the same compound?
**A.** 4%

**Q.** And the “Population Mitochondria Different-Phenotype (%)” value [5]?
**A.** 2%

**Q.** And the “Population Mitotic Cells (%)” value [5]?
**A.** 20%

**Q.** What about the “Population Normal (%)” value [5] of the same compound?
**A.** 98%

**Q.** What about the “Population Pyknosed Nuclei (%)” value [5] of the same compound?
**A.** 9%

**Q.** What about the “Population Tubulin-Different-Phenotype (%)” value [5] of the same compound?
**A.** 2%

**Q.** And the “Total Cell Count” value [5]?
**A.** 325

**Q.** And the “Population Apoptotic (%)” value [6]?
**A.** 84%

**Q.** What about the “Population Fragmented Nuclei (%)” value [6] of the same compound?
**A.** 17%

**Q.** And the “Population Healthy Nuclei (%)” value [6]?
**A.** 73%

**Q.** What about the “Population Hoechst High Intensity Objects (%)” value [6] of the same compound?
**A.** 0%

**Q.** What about the “Population Membrane Permeable-Phenotype (%)” value [6] of the same compound?
**A.** 8%

**Q.** And the “Population Mitotic Cells (%)” value [6]?
**A.** 15%

**Q.** And the “Population Normal (%)” value [6]?
**A.** 100%

**Q.** What about the “Population Tubulin-Different-Phenotype (%)” value [6] of the same compound?
**A.** 3%

**Q.** And the “Total Cell Count” value [6]?
**A.** 141

**Q.** And the “Population Apoptotic (%)” value [7]?
**A.** 86%

**Q.** What about the “Population Fragmented Nuclei (%)” value [7] of the same compound?
**A.** 25%

**Q.** What about the “Population Healthy Nuclei (%)” value [7] of the same compound?
**A.** 65%

**Q.** And the “Population Hoechst High Intensity Objects (%)” value [7]?
**A.** 2%

**Q.** What about the “Population Membrane Permeable-Phenotype (%)” value [7] of the same compound?
**A.** 5%

**Q.** What about the “Population Mitochondria Different-Phenotype (%)” value [7] of the same compound?
**A.** 1%

**Q.** And the “Population Mitotic Cells (%)” value [7]?
**A.** 13%

**Q.** And the “Population Normal (%)” value [7]?
**A.** 97%

**Q.** And the “Population Pyknosed Nuclei (%)” value [7]?
**A.** 9%

**Q.** What about the “Population Tubulin-Different-Phenotype (%)” value [7] of the same compound?
**A.** 4%

**Q.** What about the “Total Cell Count” value [7] of the same compound?
**A.** 319

**Q.** And the “Population Apoptotic (%)” value [8]?
**A.** 100%

**Q.** And the “Population Fragmented Nuclei (%)” value [8]?
**A.** 19%

**Q.** What about the “Population Healthy Nuclei (%)” value [8] of the same compound?
**A.** 71%

**Q.** And the “Population Hoechst High Intensity Objects (%)” value [8]?
**A.** 1%

**Q.** And the “Population Membrane Permeable-Phenotype (%)” value [8]?
**A.** 8%

**Q.** And the “Population Mitochondria Different-Phenotype (%)” value [8]?
**A.** 2%

**Q.** What about the “Population Mitotic Cells (%)” value [8] of the same compound?
**A.** 0%

**Q.** What about the “Population Normal (%)” value [8] of the same compound?
**A.** 98%

**Q.** What about the “Population Tubulin-Different-Phenotype (%)” value [8] of the same compound?
**A.** 3%

**Q.** What about the “Total Cell Count” value [8] of the same compound?
**A.** 124

**Q.** And the “Population Apoptotic (%)” value [9]?
**A.** 91%

**Q.** And the “Population Fragmented Nuclei (%)” value [9]?
**A.** 13%

**Q.** And the “Population Healthy Nuclei (%)” value [9]?
**A.** 76%

**Q.** What about the “Population Hoechst High Intensity Objects (%)” value [9] of the same compound?
**A.** 7%

**Q.** What about the “Population Membrane Permeable-Phenotype (%)” value [9] of the same compound?
**A.** 3%

**Q.** And the “Population Mitochondria Different-Phenotype (%)” value [9]?
**A.** 2%

**Q.** What about the “Population Mitotic Cells (%)” value [9] of the same compound?
**A.** 8%

**Q.** And the “Population Normal (%)” value [9]?
**A.** 92%

**Q.** And the “Population Pyknosed Nuclei (%)” value [9]?
**A.** 9%

**Q.** And the “Population Tubulin-Different-Phenotype (%)” value [9]?
**A.** 1%

**Q.** What about the “Total Cell Count” value [9] of the same compound?
**A.** 394

**Q.** And the “Population Apoptotic (%)” value [10]?
**A.** 87%

**Q.** What about the “Population Fragmented Nuclei (%)” value [10] of the same compound?
**A.** 19%

**Q.** And the “Population Healthy Nuclei (%)” value [10]?
**A.** 71%

**Q.** And the “Population Hoechst High Intensity Objects (%)” value [10]?
**A.** 5%

**Q.** What about the “Population Mitochondria Different-Phenotype (%)” value [10] of the same compound?
**A.** 3%

**Q.** And the “Population Mitotic Cells (%)” value [10]?
**A.** 12%

**Q.** And the “Population Normal (%)” value [10]?
**A.** 94%

**Q.** And the “Population Pyknosed Nuclei (%)” value [10]?
**A.** 8%

**Q.** What about the “Population Tubulin-Different-Phenotype (%)” value [10] of the same compound?
**A.** 6%

**Q.** And the “Total Cell Count” value [10]?
**A.** 192

**Q.** What about the “Population Apoptotic (%)” value [11] of the same compound?
**A.** 91%

**Q.** And the “Population Fragmented Nuclei (%)” value [11]?
**A.** 20%

**Q.** What about the “Population Healthy Nuclei (%)” value [11] of the same compound?
**A.** 70%

**Q.** And the “Population Hoechst High Intensity Objects (%)” value [11]?
**A.** 2%

**Q.** And the “Population Membrane Permeable-Phenotype (%)” value [11]?
**A.** 5%

**Q.** And the “Population Mitochondria Different-Phenotype (%)” value [11]?
**A.** 0%

**Q.** What about the “Population Mitotic Cells (%)” value [11] of the same compound?
**A.** 8%

**Q.** And the “Population Normal (%)” value [11]?
**A.** 97%

**Q.** And the “Population Pyknosed Nuclei (%)” value [11]?
**A.** 8%

**Q.** What about the “Population Tubulin-Different-Phenotype (%)” value [11] of the same compound?
**A.** 3%

**Q.** What about the “Total Cell Count” value [11] of the same compound?
**A.** 427

**Q.** And the “Population Apoptotic (%)” value [12]?
**A.** 95%

**Q.** What about the “Population Fragmented Nuclei (%)” value [12] of the same compound?
**A.** 15%

**Q.** And the “Population Healthy Nuclei (%)” value [12]?
**A.** 72%

**Q.** And the “Population Hoechst High Intensity Objects (%)” value [12]?
**A.** 0%

**Q.** What about the “Population Membrane Permeable-Phenotype (%)” value [12] of the same compound?
**A.** 9%

**Q.** And the “Population Mitochondria Different-Phenotype (%)” value [12]?
**A.** 3%

**Q.** And the “Population Mitotic Cells (%)” value [12]?
**A.** 4%

**Q.** What about the “Population Normal (%)” value [12] of the same compound?
**A.** 99%

**Q.** What about the “Population Pyknosed Nuclei (%)” value [12] of the same compound?
**A.** 12%

**Q.** And the “Population Tubulin-Different-Phenotype (%)” value [12]?
**A.** 5%

**Q.** And the “Total Cell Count” value [12]?
**A.** 175
